Source: ChEMBL document CHEMBL1123418, “N-imidazolylchroman-4-ones, N-imidazolyl-1-tetralones, and their alcohols as hypolipemic agents raising high-density lipoproteins” (1986)
Values joined by “and” are separate entries in the source; they are usually repeats but may differ in a detail not shown here. Identical values can stand only once.

Key:
[1] = system: Rattus norvegicus; assay: Percent increase in liver weight in rats when administered perorally; type: functional
[2] = system: Rattus norvegicus; assay: Percent change in total cholesterol concentration in serum from hypercholesterolemic rats at dose 42.5 mg/kg (po); type: functional
[3] = system: Rattus norvegicus; assay: Percent change in high density lipoproteins cholesterol concentration in serum from hypercholesterolemic rats at dose 42.5 mg/kg (po); type: functional
Outline: (§1)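 Rats were fed 1.5% cholesterol/0.5% cholic acid diet for 7 days, with compounds given by gavage over the last 4 days as a 0.5% Methocel suspension (0.5 mL/100 g). Rats were fasted overnight, killed on day 8 and bled under light CO₂ anesthesia. HDL was isolated by heparin-MnCl₂ precipitation (8000 rpm, 15 min, 4 °C). Total and HDL cholesterol were measured enzymatically-colorimetrically; % change vs control.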

[4] = system: Rattus norvegicus; assay: Percent increase in liver weight in rats when a 50 mg/Kg dose was administered; type: functional
[5] = Percent change in high density lipoprotein cholesterol
[6] = system: Rattus norvegicus; assay: Percent change in triglyceride concentration in serum from normocholesterolemic rats at dose 200 mg/kg (po)
[7] = system: Rattus norvegicus; assay: Percent change in total cholesterol concentration in serum from normocholesterolemic rats at dose 200 mg/kg (po)
[8] = system: Rattus norvegicus; assay: Percent change in low density lipoproteins cholesterol concentration in serum from normocholesterolemic rats at dose 200 mg/kg (po)
[9] = system: Rattus norvegicus; assay: Percent change in high density lipoproteins cholesterol concentration in serum from normocholesterolemic rats at dose 200 mg/kg (po)
[10] = system: Rattus norvegicus; assay: Percent change in triglyceride concentration in serum from normocholesterolemic rats at dose 100 mg/kg (po)
[11] = system: Rattus norvegicus; assay: Percent change in total cholesterol concentration in serum from normocholesterolemic rats at dose 100 mg/kg (po)
[12] = system: Rattus norvegicus; assay: Percent change in low density lipoproteins cholesterol concentration in serum from normocholesterolemic rats at dose 100 mg/kg (po)
[13] = system: Rattus norvegicus; assay: Percent change in high density lipoproteins cholesterol concentration in serum from normocholesterolemic rats at dose 100 mg/kg (po)
[14] = system: Rattus norvegicus; assay: Percent change in high density lipoproteins cholesterol concentration in serum from hypercholesterolemic rats at dose 10 mg/kg (po); type: functional; outline: as §1
[15] = system: Rattus norvegicus; assay: Percent change in total cholesterol concentration in serum from hypercholesterolemic rats at dose 10 mg/kg (po); type: functional; outline: as §1
[16] = system: Rattus norvegicus; assay: Percent change in total cholesterol concentration in serum from hypercholesterolemic rats at dose 21 mg/kg (po); type: functional; outline: as §1
[17] = system: Rattus norvegicus; assay: Percent change in high density lipoproteins cholesterol concentration in serum from hypercholesterolemic rats at dose 21 mg/kg (po); type: functional; outline: as §1
[18] = species on record: Rattus norvegicus; assay: Compound was tested in vitro for inhibition of Cholesterol biosynthesis in rat liver slices, % inhibition of [14C]acetate incorporation in cholesterol; type: functional
Outline: (§2)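 Liver slices (250 mg) from fed male rats were incubated in Krebs-Ringer bicarbonate, pH 7.4, with 4 mM [2-¹⁴C]acetate under 95% O₂-5% CO₂. Compounds were tested at a final 2 × 10⁻⁴ M, or 5 × 10⁻⁵ M for one compound. ¹⁴C incorporation into cholesterol and into petroleum-ether-soluble nonsaponifiable neutral lipids gave % inhibition; mean of four determinations.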

[19] = species on record: Rattus norvegicus; assay: Compound was tested in vitro for inhibition of Cholesterol biosynthesis in rat liver slices, % inhibition of [14C]acetate incorporation in neutral lipids; type: functional; outline: as §2
[20] = system: Rattus norvegicus; assay: Compound was tested for Hepatic peroxisomal proliferation effect in male rats treated for 7 days at dose 50 mg/kg carnitine acetyl transferase activity(per mg) of protein; type: functional
Outline: (§3)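 Male OFA-ICO SD rats received oral doses of 50 mg/kg/day for 1 week. Liver was homogenized in 0.25 M sucrose-0.01 M phosphate-0.1% ethanol, pH 7, then diluted in incubation buffer with 0.1% Triton X-100 and centrifuged. Supernatants were assayed for catalase (K, sec⁻¹), carnitine acetyltransferase (nmol CoASH/min) and cyanide-insensitive palmitoyl-CoA oxidation (nmol NAD⁺ reduced/min). Mean ± SEM of three rats; Dunnett's test.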

[21] = system: Rattus norvegicus; assay: Compound was tested for Hepatic peroxisomal proliferation effect in male rats treated for 7 days at dose 50 mg/kg protein; type: functional
[22] = system: Rattus norvegicus; assay: Compound was tested for Hepatic peroxisomal proliferation effect in male rats treated for 7 days at dose 50 mg/kg palmitoyl-CoA oxidation activity(per mg) of protein; type: functional; outline: as §3
[23] = system: Rattus norvegicus; assay: Percent change in total cholesterol concentration in serum from hypercholesterolemic rats at dose 50 mg/kg (po); type: functional
[24] = system: Rattus norvegicus; assay: Compound was tested for Hepatic peroxisomal proliferation effect in male rats treated for 7 days at dose 50 mg/kg concentration of hepatic proteins(mg/g) in liver; type: functional, organism-based; set-up: dose 50 mg/kg
[25] = system: Rattus norvegicus; assay: Compound was tested for Enzyme induction effect in male rats treated for 5 days at dose 75 mg/kg aminopyrine N-demethylase activity(per g) of liver; type: functional; settings: dose 50 mg/kg; in the assay text read “50 mg/kg” for “75 mg/kg”
Outline: (§4)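 Male OFA-ICO SD rats were dosed orally for 5 days, with test compounds at 50 mg/kg/day and sodium phenobarbital at 75 mg/kg/day. Liver was homogenized in 1.15% KCl-0.01 M phosphate, pH 7.5. Microsomes were spun from the 9000g supernatant at 105000g and assayed for protein, cytochrome P-450, aniline p-hydroxylation (µmol p-aminophenol/20 min) and aminopyrine N-demethylation (µmol HCHO/5 min). Liver/body weight was also recorded. Mean ± SEM of four rats; Dunnett's test.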

[26] = system: Rattus norvegicus; assay: Compound was tested for Enzyme induction effect in male rats treated for 5 days at dose 75 mg/kg aniline p-hydroxylase activity(per g) of liver; type: functional; settings: dose 50 mg/kg; in the assay text read “50 mg/kg” for “75 mg/kg”; outline: as §4
[27] = system: Rattus norvegicus; assay: Compound was tested for Enzyme induction effect in male rats treated for 5 days at dose 75 mg/kg concentration of cytochrome […]( mmol/mg) in protein; type: functional; settings: dose 50 mg/kg; in the assay text read “50 mg/kg” for “75 mg/kg”; outline: as §4
[28] = Compound was tested for Enzyme induction effect in male rats treated for 5 days at dose 75 mg/kg ratio of % liver weight to % body weight; type: functional; settings: dose 50 mg/kg; in the assay text read “50 mg/kg” for “75 mg/kg”; outline: as §4
[29] = Compound was tested for Hepatic peroxisomal proliferation effect in male rats treated for 7 days at dose 50 mg/kg ratio of % liver weight to % body weight; type: functional
[30] = system: Rattus norvegicus; assay: Percent change in triglyceride concentration in serum from normocholesterolemic rats at dose 50 mg/kg (po)
[31] = system: Rattus norvegicus; assay: Percent change in low density lipoproteins cholesterol concentration in serum from normocholesterolemic rats at dose 50 mg/kg (po)
[32] = system: Rattus norvegicus; assay: Compound was tested for Enzyme induction effect in male rats treated for 5 days at dose 50 mg/kg concentration of microsomal proteins(mg/g) in liver
[33] = system: Rattus norvegicus; assay: Percent change in total cholesterol concentration in serum from hypercholesterolemic rats at dose 40 mg/kg (po); type: functional
[34] = system: Rattus norvegicus; assay: Percent change in high density lipoproteins cholesterol concentration in serum from hypercholesterolemic rats at dose 40 mg/kg (po); type: functional; outline: as §1
[35] = system: Rattus norvegicus; assay: Percent change in total cholesterol concentration in serum from hypercholesterolemic rats at dose 30 mg/kg (po); type: functional; outline: as §1
[36] = system: Rattus norvegicus; assay: Percent change in high density lipoproteins cholesterol concentration in serum from hypercholesterolemic rats at dose 30 mg/kg (po); type: functional; outline: as §1
[37] = system: Rattus norvegicus; assay: Compound was tested for Enzyme induction effect in male rats treated for 5 days at dose 50 mg/kg aminopyrine N-demethylase activity(per g) of liver; type: functional; outline: as §4
[38] = system: Rattus norvegicus; assay: Compound was tested for Enzyme induction effect in male rats treated for 5 days at dose 50 mg/kg aniline p-hydroxylase activity(per g) of liver; type: functional; outline: as §4
[39] = system: Rattus norvegicus; assay: Compound was tested for Enzyme induction effect in male rats treated for 5 days at dose 50 mg/kg concentration of cytochrome […]( mmol/mg) in protein; type: functional; outline: as §4
[40] = system: Rattus norvegicus; assay: Compound was tested for Enzyme induction effect in male rats treated for 5 days at dose 50 mg/kg concentration of microsomal proteins(mg/g) in liver; type: functional, organism-based; set-up: dose 50 mg/kg; outline: as §4
[41] = system: Rattus norvegicus; assay: Percent change in high density lipoproteins cholesterol concentration in serum from hypercholesterolemic rats at dose 50 mg/kg (po); type: functional; outline: as §1
[42] = species on record: Rattus norvegicus; assay: Compound was tested in vitro for inhibition of Cholesterol biosynthesis in rat liver slices, % inhibition of [14C]acetate incorporation in neutral lipids at 5 e10-5 concentration; type: functional; outline: as §2
[43] = species on record: Rattus norvegicus; assay: Compound was tested in vitro for inhibition of Cholesterol biosynthesis in rat liver slices, % inhibition of [14C]acetate incorporation in cholesterol at 5 e10-5 concentration; type: functional; outline: as §2
[44] = Compound was tested for Enzyme induction effect in male rats treated for 5 days at dose 50 mg/kg ratio of % liver weight to % body weight; type: functional; outline: as §4

CC1Oc2ccc(C(=O)O)cc2C(=O)C1n1ccnc1 (stereo not given)
Change [1]: 3%
Change [2]: -12%
Change [3]: -18%

CCOC(=O)C(C)(C)Oc1ccc(Cl)cc1 [CLOFIBRATE]
Change [4]: 25%
Percent change in HDL cholesterol [5]: 13
Change [6]: -52%
Change [7]: -35%
Change [8]: -40%
Change [9]: -32%

CC(C)OC(=O)C(C)(C)Oc1ccc(C(=O)c2ccc(Cl)cc2)cc1 [FENOFIBRATE]
Change [4]: 38%
Percent change in HDL cholesterol [5]: 7
Change [10]: -50%
Change [11]: -28%
Change [12]: -31%
Change [13]: -27%

COc1ccc2c(c1)CCC(n1ccnc1)C2=O (stereo not given)
Change [1]: 0%
Change [14]: 34%
Change [15]: -37%

CC1Oc2cc(O)c(Br)cc2C(=O)C1n1ccnc1 (stereo not given)
Change [1]: 1%
Change [16]: -10%
Change [17]: 2%

CCCCCCCCCCCCn1ccnc1
Inhibition [18]: 66%
Inhibition [19]: 14%

Cc1cccc(Nc2cc(Cl)nc(SCC(=O)NCCO)n2)c1C [PIRINIXIL]
Change [4]: 42%
Change [1]: 54%
Activity [20]: 69.8
Activity [21]: 58.8
Activity [22]: 16.2
Change ([23]; 50 mg/kg): -43% and -23%
Concentration [24]: 237
Activity [25]: 0.69
Activity [26]: 0.64
Activity [27]: 0.82
Ratio [28]: 4.99%
Ratio [29]: 5.31%
Percent change in HDL cholesterol [5]: -9
Change [30]: -48%
Change [31]: -19%
Concentration [32]: 25

O=C(O)c1cccc2c1C(=O)C(n1ccnc1)CC2 (stereo not given)
Change [1]: -4%
Change [33]: -19%
Change [34]: -9%

O=C1c2ccc(Br)cc2CCC1n1ccnc1 (stereo not given)
Change [1]: 31%
Change [35]: -84%
Change [36]: 228%

O=C1c2ccc(O)c(Br)c2CCC1n1ccnc1 (stereo not given)
Change [1]: 13%
Activity [37]: 1.69
Activity [38]: 0.67
Activity [39]: 0.98
Change [23]: -44%
Concentration [40]: 28
Change [41]: 109%
Inhibition [42]: 0%
Inhibition [43]: 0%
Ratio [44]: 3.24%
